Cl transport mod: KCC2 (human) Cl- transport modulation | actives 2.2% (n = 190,000) | Q9H2X9 | KCC2 cells, thallium flux FluoZin-2 fluorescence | B-score of Tl+ flux slope (higher = more flux/activation; lower = inhibition) at 10 µM | AID 1456;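 active = thallium flux slope and its plate-corrected score both differing from the plate sample mean at a set confidence after two filtering rounds, in either direction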;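 also: slope of fluorescence scaled to starting intensity during 10 to 20 s after thallium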
ROMK primary: modulators of human ROMK potassium channel. P48048. Tet-inducible ROMK, thallium flux fluorescence; actives lie on both sides. B-score at 10 µM. actives 2% (n = 130,000). AID 1918;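 active = signal ratio slope over the read window, or its plate-corrected B-score, at least 3 SD from the plate mean, either direction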;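 also: B-score of the F/F0 ratio slope over 7 to 12 s after thallium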
Target sequence (P48048 whole entry, looked up): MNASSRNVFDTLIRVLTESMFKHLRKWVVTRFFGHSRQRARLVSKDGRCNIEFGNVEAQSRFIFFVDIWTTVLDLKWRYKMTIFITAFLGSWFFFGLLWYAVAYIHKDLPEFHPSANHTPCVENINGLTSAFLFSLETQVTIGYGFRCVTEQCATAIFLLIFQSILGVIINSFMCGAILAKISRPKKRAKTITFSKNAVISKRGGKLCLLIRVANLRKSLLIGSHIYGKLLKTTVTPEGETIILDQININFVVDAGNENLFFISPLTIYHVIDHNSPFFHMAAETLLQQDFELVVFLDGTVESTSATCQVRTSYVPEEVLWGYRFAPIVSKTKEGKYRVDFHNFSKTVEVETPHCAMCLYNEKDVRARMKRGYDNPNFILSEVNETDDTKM
Lmaj promast: inhibitors of Leishmania major promastigote growth; actives 9% (n = 200,000); inhibition, % at 10 µM; Leishmania major promastigotes, resazurin fluorescence viability; in the data active = inhibition above about 50%;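 also: promastigotes grown with compound for 44 hours at 28 °C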
Diaphorase act: counter-screen for diaphorase-based assays: diaphorase activators and chemical reducers; actives 0.005% (n = 190,000); Diaphorase/resazurin coupled assay, resorufin fluorescence, 16 min; active compounds read high; 1 = vehicle wells, 0 = NADH-free wells; activation factor at 20 µM; AID 1229;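 active = diaphorase activity raised at least twofold by the compound at 20 µM; inactive = activation factor below 2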
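System – purified diaphorase enzyme from Clostridium kluyveri · Input – enzyme 0.07 U/mL final · Also added – final NADH 0.114 mM, resazurin 0.1 mM · Measured by – fluorescence of resorufin, 544 nm excitation, 590 nm emission · Timing – 16 min enzyme reaction, ambient temperature · Measure – resorufin increase flagging diaphorase activators or reducers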
Diaph inh CS: counter-screen for diaphorase-based assays: diaphorase inhibitors and chemical oxidizers; actives 0.69% (n = 190,000); diaphorase resazurin-to-resorufin fluorescence, NADH, 16 min; bacterial (C. kluyveri) enzyme, not human; inhibition, % at 20 µM; AID 1217;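 active = primary screen inhibition at 20 µM above a set limit, cut at about 50% in these data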
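Test system: bacterial diaphorase enzyme (C. kluyveri); Quantity: 0.14 U/mL diaphorase, enzyme working solution; Times: reaction incubation of 16 min at room temperature; Measured by: fluorescence of resorufin formed from resazurin, Ex 544/Em 590 nm; Benchmarks: positive control minus NADH, DMSO neutral control.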
WT yeast gro inh: growth inhibition of WT yeast, mitochondrial fusion screen. AID 1362. mitochondrial fusion phenotypic screen, WT strain. actives 2.1% (n = 190,000). inhibition, % at 10 µM; in the data active = inhibition above about 58%; tested in S. cerevisiae
KCC2 sec1: KCC2 (human) modulation, secondary assay; shares compounds with Cl transport mod; HEK293-KCC2, thallium flux, FluoZin2 fluorescence; active compounds read high; normalised thallium flux (F/F0 slope) at 10 µM; actives 15% (n = 3,700); AID 1713;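 active = thallium flux slope above the same plate's solvent-only control mean plus 3 SD; inconclusive = the two replicate wells disagree; inactive = no significant difference from solvent-only control wells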
KCC2 bumet counter: bumetanide-insensitive thallium flux in KCC2 cells with ouabain, counter-screen; shares compounds with Cl transport mod; HEK293-KCC2 + bumetanide/ouabain, thallium flux FluoZin2; active compounds read high; normalized thallium flux at 10 µM; actives 49% (n = 3,700); AID 1714;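 active = thallium entry rate above the same plate's blocked-transporter control wells by more than 3 SD; inconclusive = the two repeat wells disagree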;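 also: raw slope of fluorescence over initial fluorescence between 10 and 20 s after thallium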
KCC2 secondary2: KCC2 (human) modulation, second secondary assay | shares compounds with Cl transport mod | HEK293-KCC2, thallium flux FluoZin2 fluorescence; actives lie on both sides; F/F0 rise rate, 10–20 s post-thallium | normalized thallium flux at 10 µM | actives 23% (n = 3,700) | AID 1715;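 active = thallium flux slope more than 3 SD above or below the plate's solvent-only control mean, mostly below; inconclusive = the two repeat wells disagreed; inactive = no significant shift from solvent-only controls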
HEK293 Tl flux: acts in parental HEK cells, KCC2 counter-screen. shares compounds with Cl transport mod. HEK293 parental cells, thallium flux FluoZin2, ouabain; baseline-ratio fluorescence slope, 10–20 s after thallium. thallium flux rate (normalised fluorescence) at 10 µM. actives 46% (n = 3,700);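 active = thallium flux rate significantly above the same plate's solvent-only control wells, beyond their mean plus 3 SD; inconclusive = the two replicate wells gave conflicting results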
KCC2 ouabain: confirmation of human KCC2 modulators with ouabain; shares compounds with Cl transport mod; HEK293-KCC2, thallium flux FluoZin2 fluorescence; bidirectional: low = inhibitor, high = activator; raw Tl+ flux slope (below DMSO = inhibition, above = activation) at 10 µM; actives 48% (n = 3,700);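 active = thallium flux slope beyond 3 SD from same-plate DMSO control mean in most replicates, usually higher, sometimes lower; inconclusive = repeat tests gave conflicting results; inactive = no significant difference from controls in most replicates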;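 also: slope of initial-normalized fluorescence between seconds 10 and 20 after thallium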
HEK293 Tl flux2: parental HEK flux effect, counter-screen 2 | shares compounds with Cl transport mod | HEK293 parental, thallium flux FluoZin-2 fluorescence slope | thallium flux slope at 10 µM | actives 33% (n = 3,700);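 active = thallium flux slope above the same plate's solvent-control mean plus 3 SD in both duplicate wells; inconclusive = duplicate wells that disagreed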;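 also: run without ouabain in cells lacking the KCC2 cotransporter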
Of the large screens only hits and unclear results are named; the others gave an inactive call (follow-up assays come after a bar, where shown). Hits are enriched below; roughly 12% of the tested compounds scored in any of these assays.

CCOC(=O)Cn1c(=O)oc2cc(S(=O)(=O)N3CCc4ccccc43)ccc21	Cl transport mod -3.26, Lmaj promast 59.6 (no result: ROMK primary) | KCC2 sec1 inactive | KCC2 bumet counter inactive | KCC2 secondary2 inactive | HEK293 Tl flux inactive | KCC2 ouabain inactive | HEK293 Tl flux2 inactive
CCCc1c(C)nn(C(=O)/C(C#N)=N/Nc2ccccc2[N+](=O)[O-])c1C	none
N=C1/C(=C\c2ccc(-c3cccc(Cl)c3)o2)C(=O)N=C2SC=C(c3ccccc3)N12	none (no result: ROMK primary)
Cc1cc(C)c(NC(=S)NC(CO)(CO)CO)c(C)c1	none (no result: Lmaj promast, Diaphorase act, Diaph inh CS, WT yeast gro inh)
CN1C2CCC1/C(=C/c1cccn1C)C(=O)/C2=C\c1cccn1C	none (no result: ROMK primary)
CCOC(=O)C1=C(N)OC2=C(C(=O)CCC2)C1c1sccc1C (stereo not given)	Cl transport mod -6.44 | KCC2 sec1 inactive | KCC2 bumet counter inactive | KCC2 secondary2 inconclusive | HEK293 Tl flux 0.00625 | KCC2 ouabain inactive | HEK293 Tl flux2 0.00882
O=C(NNC(=S)NC(=O)c1ccco1)c1ccc(F)cc1	Cl transport mod 59.6 (no result: ROMK primary, Lmaj promast, Diaphorase act, Diaph inh CS, WT yeast gro inh) | KCC2 sec1 0.0258 | KCC2 bumet counter 0.0632 | KCC2 secondary2 inconclusive | HEK293 Tl flux 0.0352 | KCC2 ouabain 0.0432 | HEK293 Tl flux2 0.0186
COc1ccc(-c2csc(NC(=S)NC(=O)c3cccs3)n2)cc1OC	Cl transport mod 31, Diaph inh CS 59 | KCC2 sec1 0.01 | KCC2 bumet counter 0.046 | KCC2 secondary2 0.056 | HEK293 Tl flux 0.044 | KCC2 ouabain 0.048 | HEK293 Tl flux2 0.044
COc1ccc(C(=O)C2CCCN(Cc3ccc(C#CCCO)cc3)C2)c(OC)c1 (stereo not given)	none
Cc1c(NC(=O)c2cc3ccccc3oc2=O)c(=O)n(-c2ccccc2)n1C	none
O=C(NC1CCCC1)C(c1ccsc1)N(CCc1ccccc1)C(=O)Cc1cccs1 (stereo not given)	none
CCCC(=O)Nc1cccc(-c2nc3cc(C)c(C)cc3o2)c1	none (no result: Cl transport mod) | KCC2 sec1 inactive | KCC2 bumet counter inactive | KCC2 secondary2 inactive | HEK293 Tl flux inactive | KCC2 ouabain inactive | HEK293 Tl flux2 inactive
O=C(COC(=O)C1COc2ccccc2O1)Nc1cccc(S(=O)(=O)N2CCCCC2)c1 (stereo not given)	none
CC(C)(C)NCC(O)COCc1ccc(Cl)cc1 (stereo not given)	none
Cc1ccc2cc(C(c3nnnn3C(C)(C)C)N3CCCCCC3)c(=O)[nH]c2c1 (stereo not given)	Diaph inh CS 52 (no result: Cl transport mod) | KCC2 sec1 inactive | KCC2 bumet counter inactive | KCC2 secondary2 inactive | HEK293 Tl flux inactive | KCC2 ouabain inactive | HEK293 Tl flux2 inactive
COc1cccc(NC(=O)C(=O)NCc2ccncc2)c1	none
C=CCn1c(O)c(N=NC(=S)Nc2ccccc2F)c2ccccc21	Cl transport mod 107, Lmaj promast 96.4 | KCC2 sec1 0.0364 | KCC2 bumet counter 0.136 | KCC2 secondary2 0.0503 | HEK293 Tl flux inconclusive | KCC2 ouabain 0.0888 | HEK293 Tl flux2 0.0277
Cn1c(=O)cc(SCC(=O)N2CCN(c3ccccn3)CC2)c2ccccc21	Cl transport mod -3.5 (no result: ROMK primary) | KCC2 sec1 inactive | KCC2 bumet counter inactive | KCC2 secondary2 inactive | HEK293 Tl flux inactive | KCC2 ouabain 0.018 | HEK293 Tl flux2 inactive
Cc1ccc(C)c(OCC(=O)NCC(C)C)c1C	none
S=c1nc(SCc2ccccc2)[nH]c2ccccc12	Cl transport mod 120, Diaph inh CS 86.9, WT yeast gro inh 61.7 (no result: ROMK primary) | KCC2 sec1 0.0187 | KCC2 bumet counter 0.0975 | KCC2 secondary2 0.104 | HEK293 Tl flux 0.108 | KCC2 ouabain 0.095 | HEK293 Tl flux2 0.105
COc1cccc(-n2nc(C(=O)N3CC(C)CC(C)C3)c3ccccc3c2=O)c1 (stereo not given)	Cl transport mod 4.37 | KCC2 sec1 inactive | KCC2 bumet counter inactive | KCC2 secondary2 inactive | HEK293 Tl flux inactive | KCC2 ouabain inactive | HEK293 Tl flux2 inactive
NS(=O)(=O)c1ccc(CCNC(=O)CSc2nc3ccsc3c(=O)n2C2CC2)cc1	none (no result: ROMK primary)
CC(=O)c1cccc(N(C(=O)Cn2nnc3ccccc32)C(C(=O)NC2CCCCC2)c2cn(C)nc2C)c1 (stereo not given)	none (no result: Cl transport mod) | KCC2 sec1 inactive | KCC2 bumet counter inconclusive | KCC2 secondary2 inactive | HEK293 Tl flux inactive | KCC2 ouabain inactive | HEK293 Tl flux2 inconclusive
CC(=O)Nc1ccc(SCC(=O)c2cc(C)n(C)c2C)cc1	none
O=S(=O)(NCC1NCCc2ccccc21)c1ccccc1 (stereo not given)	none
S=C(N/N=C/c1cccs1)NC1CC2CCC1C2 (stereo not given)	Cl transport mod 19.5 (no result: ROMK primary, Lmaj promast, Diaphorase act, Diaph inh CS, WT yeast gro inh) | KCC2 sec1 0.017 | KCC2 bumet counter 0.0663 | KCC2 secondary2 inactive | HEK293 Tl flux 0.0267 | KCC2 ouabain inconclusive | HEK293 Tl flux2 0.0157
S=c1nc[nH]c2c1cnn2-c1ccccc1	Cl transport mod 149 (no result: ROMK primary, Lmaj promast, Diaphorase act, Diaph inh CS, WT yeast gro inh) | KCC2 sec1 0.0523 | KCC2 bumet counter 0.156 | KCC2 secondary2 0.0668 | HEK293 Tl flux 0.0927 | KCC2 ouabain 0.115 | HEK293 Tl flux2 0.0509
COc1ccc(OC)c(S(=O)(=O)Nc2cnc3ccccc3c2)c1	Cl transport mod -5.6 (no result: ROMK primary) | KCC2 sec1 inactive | KCC2 bumet counter inactive | KCC2 secondary2 inactive | HEK293 Tl flux inactive | KCC2 ouabain inactive | HEK293 Tl flux2 inactive
Cc1sc2c3ccsc3ccc2[n+]1C	none
CCOC(=O)c1cc(C)n(Cc2cccc(OC)c2OC)c1C	none (no result: Cl transport mod) | KCC2 sec1 inactive | KCC2 bumet counter inactive | KCC2 secondary2 inactive | HEK293 Tl flux inactive | KCC2 ouabain inactive | HEK293 Tl flux2 inactive
C=CCn1c(O)c(N=NC(=S)Nc2cccc(C)c2)c2ccccc21	Cl transport mod 82.2, Lmaj promast 98.7 | KCC2 sec1 inactive | KCC2 bumet counter 0.0839 | KCC2 secondary2 0.0568 | HEK293 Tl flux 0.0295 | KCC2 ouabain 0.0626 | HEK293 Tl flux2 0.0231
Fc1cccc(F)c1/C=N/NC(=S)Nc1cccnc1	Cl transport mod 5.2 | KCC2 sec1 inactive | KCC2 bumet counter 0.012 | KCC2 secondary2 inactive | HEK293 Tl flux 0.012 | KCC2 ouabain inconclusive | HEK293 Tl flux2 inactive

Screening data from PubChem BioAssay.
